High-throughput results (PubChem BioAssay)
M5 antag – blocks acetylcholine activation of human M5 receptor. P08912. CHO-hM5 cells, Fluo-8 calcium fluorescence, ACh EC80. inhibition, % at 3 µM. actives 0.59% (n = 360,000). AID 624040;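 active = inhibition above a per-plate cutoff, the mean of that plate's test compounds plus 3 SD, cut at about 27% in these data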;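 also: 0% = acetylcholine EC80 with DMSO and 100% = DMSO without agonist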
CHRM5 PAM – potentiates acetylcholine response at human M5 receptor; CHO-K1 hM5, Fluo-8 calcium, ACh EC20 PAM; 0% = ACh EC20, 100% = ACh EC100; actives 0.3% (n = 360,000); activation, % at 3 µM;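 active = activation above the run cutoff, the mean activation of all test compounds plus 3 SD, cut at about 18% in these data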
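Assay system – human M5 receptor in CHO-K1 cells · Read-out – % activation, ACh-normalized · Technique – Fluo-8 calcium fluorescence · Dosing – single-point, 3 µM nominal · Incubation – Fluo-8 loading 80 min at 37 °C plus 30 min room temperature · Repeats – singlicate, one well per test compound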
CHRM5 agonist – CHRM5 agonism in calcium assay | P08912 | CHO-K1 hM5 cells, Fluo-8 calcium fluorescence; 0% DMSO wells, 100% maximal acetylcholine response | activation, % at 3 µM | actives 0.19% (n = 360,000) | AID 624037;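 active = activation above the run's mean over test compounds plus 3 SD, cut at about 23% in these data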;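 also: signal is peak over basal fluorescence ratio across the kinetic read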
M1 ag – activates human CHRM1 receptor | P11229 | CHO-K1 hM1, Fluo-8 calcium fluorescence, agonist mode; 0% DMSO, 100% acetylcholine EC100 | activation, % at 3 µM | actives 0.33% (n = 360,000) | AID 588814;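 active = activation above the run's mean compound activation plus 3 SD, cut at about 16% in these data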;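 also: peak over basal fluorescence ratio within a 140 s kinetic read after compound addition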
Target sequence (P11229 whole entry, looked up): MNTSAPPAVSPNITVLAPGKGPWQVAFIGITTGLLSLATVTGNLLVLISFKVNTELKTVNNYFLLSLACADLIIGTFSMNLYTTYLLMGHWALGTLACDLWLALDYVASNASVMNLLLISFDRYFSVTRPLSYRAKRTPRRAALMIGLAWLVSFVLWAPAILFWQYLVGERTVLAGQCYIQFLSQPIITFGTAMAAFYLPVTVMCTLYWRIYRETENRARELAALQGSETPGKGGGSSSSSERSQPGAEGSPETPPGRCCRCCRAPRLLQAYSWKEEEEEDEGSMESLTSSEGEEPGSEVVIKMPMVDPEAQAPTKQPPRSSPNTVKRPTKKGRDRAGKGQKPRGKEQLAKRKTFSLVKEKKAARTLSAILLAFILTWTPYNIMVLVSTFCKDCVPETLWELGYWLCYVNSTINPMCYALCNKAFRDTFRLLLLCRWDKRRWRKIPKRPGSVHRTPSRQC
CHRM1 antagonist – blocks human M1 muscarinic receptor. P11229. CHO-K1 hM1, Fluo-8 calcium fluorescence, ACh EC80 antagonist. inhibition, % at 3 µM. actives 1.3% (n = 360,000);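 active = percent inhibition above its own plate's cutoff, namely the mean of that plate's compound wells plus 3 SD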;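 also: peak over basal fluorescence ratio during 140 s after agonist addition; 0% = ACh EC80 plus DMSO and 100% = DMSO alone without agonist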
CHRM1 PAM – human CHRM1 positive allosteric modulation; P11229; CHO-K1 hM1, Fluo-8 calcium fluorescence, ACh EC20; 0% = ACh EC20, 100% = maximal ACh; activation, % at 3 µM; actives 0.088% (n = 360,000); AID 588819; in the data active = activation above about 19%, passing the limit was not always enough
* hit, by the source's call. Compounds with a hit are over-represented: about 2.1% of the library has one in this group of screens.

SMILES	M5 antag	CHRM5 PAM	CHRM5 agonist	M1 ag	CHRM1 antagonist	CHRM1 PAM
CC(=O)c1ccc(NC(=O)CCc2c(C)nc3ncnn3c2C)cc1	2	-3	1	-2	21	-10
Cc1nc(N)nc(N)c1-c1ccc(Cl)c(Cl)c1	13	-29	-11	-5	46*	-28
COC(OC)C12c3ccccc3C(c3ccccc31)C1C(=O)N(c3cccnc3)C(=O)C12 (configuration not stated)	-10	11	-1	-5	10	-1
O=C(CCN1CCN(c2ccccc2)CC1)c1ccc(Cl)cc1	11	-3	-2	-8	4	-5
CCS(=O)(=O)c1nc(NC(C)=O)n[nH]1	-4	-1	-2	-2	-12	-1
CCN(CC)C(=O)C(=O)c1cccn1-c1ccccc1C#N	-5	1	0	-3	-35	5
Cc1cc(NC(=O)CSc2nnnn2-c2ccccc2C)no1	2	-4	-2	-1	28*	-13
O=C(NC1CCN(Cc2ccccc2)CC1)C1CCN(c2nnc(-n3cccc3)s2)CC1	2	-22	-5	-14	51*	-19
O=C(NC1CCCC1)C1(c2ccccc2)CCN(S(=O)(=O)c2ccccc2)CC1	1	-3	-2	-11	-12	1
O=S(=O)(c1ccc(Cl)c(Cl)c1)c1snnc1-c1ccccc1	11	-17	-8	-4	75*	-21
Cc1cccc(OC(=O)NCCOC(=O)N(O)c2ccc(Cl)cc2)c1	32*	-13	7	4	21	-8
Nn1c(SCc2cccc(Br)c2)nnc1-c1cccnc1	-10	19*	-6	-2	-17	7
COCCNC(=O)c1ccc(CN2CCC(Cc3ccccc3)CC2)cc1	11	0	-20	-9	43*	-25
Cc1ccc(C(=O)CN(C(=O)c2ccc(Cl)c(Cl)c2)N2C(=O)C3CCCCC3C2=O)cc1 (configuration not stated)	-1	-6	-2	-5	-1	2
COc1ccccc1NC(=O)Cn1nnc(-c2ccccc2NS(=O)(=O)c2ccccc2)n1	34*	-17	0	-2	24	-9
O=C(NCc1ccc2c(c1)OCO2)Nc1ccc(Cl)cc1	-3	5	-2	2	-15	10
CCC(CC)N1CCN(S(=O)(=O)c2ccc(OC)cc2)CC1	-2	21*	-7	-5	-38	25
COc1ccc(N2C(=O)C(Cl)=C(N3CCOCC3)C2=O)cc1	9	4	-1	-2	-15	13
c1csc(CCNc2ncnc3sc4c(c23)CCC4)c1	32*	-20	5	2	33*	-18
CCN(CC)c1ccc(/C=N/NC(=O)c2ccoc2C)cc1	20	-2	1	-4	-2	-2
CCCN1C2CCCC1CC(NC(=O)c1ccccc1Br)C2 (configuration not stated)	5	-7	-11	-9	47*	-21
CCCCCCC(=O)N/N=C/c1ccco1	-6	4	-3	-10	-8	5
CCOC(=O)C1CCCN(C(=S)Nc2ccc(F)cc2)C1 (configuration not stated)	-3	-12	23	79*	69*	-24
COc1ccccc1C(CNC(=O)c1ccc(-c2ccccc2Cl)o1)N1CCCC1 (configuration not stated)	17	-34	-10	-5	84*	-24
CCCCNC(=S)Nc1ccc([N+](=O)[O-])cc1	23	-16	4	1	27*	-16
SMILES	M5 antag	CHRM5 PAM	CHRM5 agonist	M1 ag	CHRM1 antagonist	CHRM1 PAM
COc1ccccc1C(CNC(=O)c1cccc(S(=O)(=O)N2c3ccccc3CC2C)c1)N(C)C (configuration not stated)	78*	-47	-11	-8	99*	-26
O=C(CCNC(=O)Cn1ccc2ccccc2c1=O)NCCCN1CCN(c2ccc(F)cc2)CC1	1	8	-6	-6	-7	4
COc1ccc(NC(=O)COC(=O)Cn2cnc3ccccc32)cc1	12	-3	-2	-4	0	5
O=C1CSC(=S)N1Nc1ccccc1	13	-10	26*	4	-8	10
CCN(CC)CCn1c(=O)n(-c2ccc(Cl)cc2)c(=O)c2c3c(sc21)CN(C)CC3	2	1	1	-4	-11	8
CCOc1cc(S(=O)(=O)n2cc(-c3ccc(F)cc3)c(N)n2)cc(OCC)c1OCC	3	-1	-4	-6	-46	2
CC(SCc1ccccc1)C(=O)NC1CCCC1 (configuration not stated)	-10	4	-4	-3	-6	8
CCc1nnc(NC(=O)CCC(=O)N2CCCC2)s1	0	9	-3	-3	-3	2
O=C(Nc1nnc(S(=O)(=O)N2CCOCC2)s1)c1ccccc1F	7	-4	-4	-3	-11	7
CSc1ccccc1NC(=O)CN(C)CC(=O)Nc1cc(C)ccc1C	-6	-4	4	-3	-3	3
C[C@H]1CN(c2ccccc2)C(=O)[C@@H]1CC(=O)Nc1ccc(Br)cc1	27*	-10	4	-1	14	-12
CCCCNc1c(-c2ccc(OC)c(SC3CCCCC3)c2)nc2ccc(C)cn12	40*	-35	-2	1	49*	-16
CN(C)c1ccc(/C=C(\C#N)C(=O)Nc2nc3c(s2)CCN(Cc2ccccc2)C3)cc1	14	-18	4	21*	35*	-12
CCOC(=O)Cc1csc(NC(=O)c2sc3nc4c(C)cc(C)cc4cc3c2N)n1	-3	4	0	-1	32*	-20
Cc1cc(C)nc(NC(=NCCc2c[nH]c3ccccc23)NC(=O)c2ccco2)n1	13	-14	2	1	29*	-4
COc1ccc(C)cc1NC(=O)C(Sc1nnnn1C)c1ccccc1 (configuration not stated)	3	3	-4	-4	-5	5
CC(Oc1ccccc1Cl)C(=O)Nc1ccc(S(=O)(=O)N2CCN(C)CC2)cc1 (configuration not stated)	2	2	0	-5	12	-2
CCN(CC)S(=O)(=O)c1ccc(Oc2ccccc2)c(N)c1	8	9	-1	-1	-2	8
